RAM network inh = inhibitors of the yeast RAM network, primary screen, dse1pr::URA3 reporter, 5-FOA selection; S. cerevisiae dse1pr::URA3 reporter, 5-FOA growth OD615, 2 d; analog-sensitive cbk1-as2 kinase mutant strain; inhibition, % at 50 µM; 1.8% of 190,000 active;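 active = inhibition above a set limit, 3 SD over mean compound inhibition, cut at about 8.4% in these data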;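 note: 0% = DMSO-only wells with no growth and 100% = 10 µM 1-NA-PP1 full growth; inhibition rescues growth on 5-FOA so higher OD means more RAM inhibition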
Arbovirus anti = antivirals against arbovirus infection, primary screen, cell-based, full library, 10K replicate subset. 0.37% of 200,000 active. inhibition, % at 10 µM. arbovirus infection cell-based antiviral screen; in the data active = inhibition above about 30%
NCF1 inh = p47phox/p22phox peptide binding inhibitors, primary screen, biochemical, uHTS, NADPH oxidase regulatory subunit; AID 1274, 2008; fluorescence polarization, 2 h; 0.53% of 220,000 active; Neutrophil cytosol factor 1 (Homo sapiens), P14598; inhibition, % at 24.7 µM;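 active = inhibition above about 30%, limit read from the data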;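 note: 0% = p47phox with labelled peptide and 100% = labelled peptide alone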
Calb biofilm kill = clotrimazole potentiators killing C. albicans biofilm, primary screen, 4-compound mixtures. C. albicans biofilm persisters + clotrimazole, fluorescence viability; primary screen in compound mixtures of four per well. inhibition, % at 7.6 µM. 0.02% of 120,000 active. AID 1242, 2008;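 active = inhibition above 30.3% in the primary screen of four-compound pools, then above 30% when the compound was retested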;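 note: compounds exposed to preformed 24 h biofilms for 48 h; 0% = untreated biofilm control and 100% = clotrimazole plus chlorhexidine kill blank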
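Test system: C. albicans CAF4-2 wild-type biofilms; buffer or medium: RPMI/MOPS medium, pH 7.0; schedule: 24 h biofilm formation, then 48 h compound exposure, 37 °C; detection: Alamar Blue fluorescence; measure: percent inhibition of biofilm viability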
WT yeast gro inh = growth inhibition of WT strain, primary screen, mitochondrial fusion inhibitor project, WT and mutant strains, chemical genetic | inhibition, % at 10 µM | mitochondrial fusion phenotypic screen | 2.1% of 190,000 active; in the data active = inhibition above about 58%; tested in S. cerevisiae
Hck-Nef inh = inhibitors of Nef-activated human Hck kinase, primary screen, biochemical, Z-Lyte FRET, 384-well, Hck-YEEI; Tyrosine-protein kinase HCK (Homo sapiens), P08631; Recombinant Hck-YEEI plus Nef, Z-Lyte FRET kinase assay; inhibition, % at 20 µM; 0.68% of 220,000 active;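 active = Hck-Nef kinase inhibition above about 50%, limit read from the data; inactive = inhibition below that limit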;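 note: 0% = DMSO with Hck plus Nef and 100% = Hck alone without Nef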
Target sequence (P08631 whole entry, looked up): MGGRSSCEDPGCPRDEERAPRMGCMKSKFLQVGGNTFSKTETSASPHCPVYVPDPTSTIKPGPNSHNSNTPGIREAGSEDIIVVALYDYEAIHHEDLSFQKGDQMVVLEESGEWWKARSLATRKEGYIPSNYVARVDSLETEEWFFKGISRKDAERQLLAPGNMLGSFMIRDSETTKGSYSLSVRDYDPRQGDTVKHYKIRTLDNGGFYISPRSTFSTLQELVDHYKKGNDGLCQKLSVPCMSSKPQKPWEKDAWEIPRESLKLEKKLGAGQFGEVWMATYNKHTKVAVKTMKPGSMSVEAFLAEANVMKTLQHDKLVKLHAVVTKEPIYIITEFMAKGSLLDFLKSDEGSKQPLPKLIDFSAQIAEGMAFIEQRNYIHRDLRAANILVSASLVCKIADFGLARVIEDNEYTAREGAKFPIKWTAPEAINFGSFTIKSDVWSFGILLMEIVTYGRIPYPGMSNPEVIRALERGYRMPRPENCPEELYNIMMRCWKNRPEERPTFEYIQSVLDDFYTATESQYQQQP
* hit, by the source's call; / = no result shown; ! = a repeat was not active. In the library only some 4.6% were active in any assay of this set; here they are far more common.

SMILES	RAM network inh	Arbovirus anti	NCF1 inh	Calb biofilm kill	WT yeast gro inh	Hck-Nef inh
COc1cc2nc3c4ccccc4n(CC#N)c3nc2cc1OC	8.4*	-2	0	/	-3	2
N#CC(c1ccc(Cl)cc1)c1ccc2c(C(F)(F)F)cc(C(F)(F)F)nc2n1 (stereo not given)	1	-29	-19	/	85*	-1
C=COCCNC(=S)N1CCOCCOCCN(C(=S)NCCOC=C)CCOCC1	1	11	2	25	-13	19
CCCn1c(NC(=O)C2COc3ccccc3O2)nc2ccccc21 (stereo not given)	8.6*	-11	-19	/	3	1
Cc1cnc(NC(=O)CSc2nnc(Cc3ccccc3)n2C)s1	1	-4	-17	/	4	-6
O=C(COC(=O)c1ccc(CNS(=O)(=O)c2ccc(F)c(Cl)c2)cc1)NCC1CCCCC1	9.0*	-5	-14	20	0	2
O=C(O)c1cnc(-c2ccccc2)nc1Sc1ccccc1Cl	4	43*	-15	/	-21	0
O=C(NCCc1ccccc1)c1ccc(-c2ccccc2Cl)o1	8.6*	-10	-9	1	39	0
S=C(Nc1ccc(Nc2ccccc2)cc1)NC1CCCCCC1	2	-12	-3	8	81*	16
CCOC(=O)c1c(CSC(=N)N)n(-c2ccccc2)c2cc(Br)c(OC(C)=O)cc12	/	/	-4	6	/	24
COC(=O)c1sc(S(=O)(=O)Nc2ccc(Br)cc2)c(C(=O)OC)c1C	8.7*	24	0	-15	50	9
CCc1ccc(C(=O)/C=C/Nc2ccc(S(=O)(=O)Nc3cnc4ccccc4n3)cc2)cc1	/	/	-27	7	/	19
COC(=O)c1sc(S(=O)(=O)Nc2ccc(C)cc2)c(C(=O)OC)c1C	7	3	-8	14	35	-26
CC1=NN(c2nc3ccccc3[nH]2)C(=O)/C1=C/N(C)C	0	-21	-5	5	85*	20
O=C(CN1CCOCC1)NCc1ccccc1	2	4	43*	/	-16	1
Cc1cc(NC(=S)N(CCN2CCCCC2)Cc2ccco2)ccc1Cl	-1	12	-1	12	18	-4
CCC(=O)Nc1cccc(C(=O)/C=C/c2cc(Br)ccc2OC)c1	9.6*	-47	-2	/	89*	-1
COc1ccc(C2=Nc3ccccc3OC2)cc1	0	-11	-6	/	55	3
Cc1ccc(C(C(=O)NCc2ccco2)N(Cc2ccco2)C(=O)CNC(=O)c2ccco2)cc1 (stereo not given)	7	-3	67*	/	5	2
CCOC(=O)c1nn(-c2ccccc2F)c2nc(-c3ccco3)c(C#N)c(=O)n12	5	8	-16	7	-12	5
CCCN1CCC(NCc2cn(C)nc2-c2ccc(Oc3ccccc3)cc2)CC1	/	/	-1	30	/	2
CCOC(=O)c1nnc(-c2ccccc2)nc1Sc1ccccc1Cl	11*	-36	-11	/	8	-2
Cc1ccc(C)c(NC(=S)NCc2ccc3[nH]c4c(c3c2)CCCC4)c1	2	-34	-6	0	80*	-2
CCOC(=O)c1nn(-c2cccc(OC)c2)c2nc(CC)c(C#N)c(=O)n12	8.4*	2	2	14	-10	0
CCCC(=O)N(CC(=O)Nc1sc(C)c(C)c1C(N)=O)Cc1ccccc1	3	-10	-9	2	-5	22
SMILES	RAM network inh	Arbovirus anti	NCF1 inh	Calb biofilm kill	WT yeast gro inh	Hck-Nef inh
Clc1ccc(/C=C\c2nccc3c2[nH]c2ccccc23)cc1	2	1	-54	27	47	34
COC(=O)c1ccccc1NC(=O)CCCn1nc([N+](=O)[O-])c(Br)c1C	1	4	-4	15	22	2
COCCn1c(SCC(=O)c2ccccc2)nc2ccccc2c1=O	9.8*	-2	7	29	0	27
Cc1ccc(-n2nc(C)c3c(C)c(CCC(=O)NCc4ccccc4)c(C)nc32)cc1	2	-3	130*	/	7	1
O=C(NC(=S)N1CCN(c2ccc(F)cc2)CC1)C12CC3CC(CC(C3)C1)C2	3	3	-9	14	19	3
O=C(Nc1nc2ccccc2s1)C1CC(=O)N(c2ccc(Br)cc2)C1 (stereo not given)	2	7	-27	/	39	0
O=C(Nc1ccccc1)OC1CC2CC1C1CCCC21 (stereo not given)	1	0	-4	-11	80*	2
CC(=O)C(C)Oc1cc(C)cc2oc(=O)c(C)c(C)c12 (stereo not given)	2	-1	-17	/	2	1
Clc1ccc(OCCSc2ncccn2)c(Br)c1	2	-17	-9	8	31	-17
CCOc1ccc(NC(=O)c2ccc(NC(=O)c3cn4c5c(c(N6CCN(C)CC6)c(F)cc5c3=O)OCC4C)cc2)cc1 (stereo not given)	0	-25	82*	8	-3	9
Cc1ccc(-c2nc3cccnc3o2)cc1NC(=O)COc1ccc(C(C)(C)C)cc1	4	1	-33	/	54	0
Clc1cc(Cl)cc(Nc2ncn[nH]2)c1	1	6	-21	/	-17	26
O=C(Nc1ccccc1)c1ccc2ccccc2n1	2	8	-7	16	6	23
c1ccc(-c2cc(-c3nc4ccccc4[nH]3)c3ccccc3n2)cc1	2	-8	-24	9	60*	3
CCCCN(C)C(=O)Cn1c(=O)oc2cc(S(=O)(=O)N3CC(C)CC(C)C3)ccc21 (stereo not given)	/	/	-12	29	/	5
COc1ccc(NC(=O)c2ccccc2S(=O)c2ccccc2C#N)cc1 (stereo not given)	2	-10	2	7	4	-9
CCOc1ccccc1N1CCN(C(=S)NC(=O)C23CC4CC(CC(C4)C2)C3)CC1	0	5	-11	17	59*	1
O=C(CSc1nc2cc(Cl)ccc2o1)NCCc1ccccc1	2	-1	-6	/	68*	2
COCC(=O)NNS(=O)(=O)c1ccccc1[N+](=O)[O-]	0	1	-8	14	17	-1
Cc1ccccc1NC(=S)NCCO	2	13	-7	-2	-5	-4
C=CCn1c(-c2ccco2)n[nH]c1=S	2	4	32*	/	7	0
Cc1cc(-c2csc(NCc3ccccc3)n2)c(C)n1C	7	8	18	4	5	65*
CCC(=O)N1CCN(c2ccccc2NC(=O)c2ccc(OC)c(Cl)c2)CC1	3	-8	-9	/	-2	0
CC(NC(=O)CSc1nc(=O)cc(N)n1CCc1ccccc1)c1ccccc1 (stereo not given)	1	-1	5	/	59*	-2
CCN1CCN(CCNC(=O)c2ccc(/C=C3\Sc4ccccc4N(Cc4ccccc4F)C3=O)cc2)CC1	-1	-39	86*	15	77*	12
